Source: PubChem BioAssay (several laboratories)
TMEM16A inh: TMEM16A chloride channel inhibitors, primary screen, cell-based, HTS; Anoctamin-1 (Mus musculus), Q8BHY3; HEK293 TMEM16A/YFP iodide influx fluorescence, ionomycin; normalized B-score (activity score, 25-100; higher = stronger inhibition) at 10 µM; 310,000 compounds, 1.2% hits; AID 588511, 2011;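 active = ratio plate-corrected score three or more library SD toward inhibition, starting fluorescence score within five deviations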;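 also: score derived from kinetic fluorescence span divided by baseline fluorescence per well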
Target sequence (Q8BHY3 whole entry, looked up): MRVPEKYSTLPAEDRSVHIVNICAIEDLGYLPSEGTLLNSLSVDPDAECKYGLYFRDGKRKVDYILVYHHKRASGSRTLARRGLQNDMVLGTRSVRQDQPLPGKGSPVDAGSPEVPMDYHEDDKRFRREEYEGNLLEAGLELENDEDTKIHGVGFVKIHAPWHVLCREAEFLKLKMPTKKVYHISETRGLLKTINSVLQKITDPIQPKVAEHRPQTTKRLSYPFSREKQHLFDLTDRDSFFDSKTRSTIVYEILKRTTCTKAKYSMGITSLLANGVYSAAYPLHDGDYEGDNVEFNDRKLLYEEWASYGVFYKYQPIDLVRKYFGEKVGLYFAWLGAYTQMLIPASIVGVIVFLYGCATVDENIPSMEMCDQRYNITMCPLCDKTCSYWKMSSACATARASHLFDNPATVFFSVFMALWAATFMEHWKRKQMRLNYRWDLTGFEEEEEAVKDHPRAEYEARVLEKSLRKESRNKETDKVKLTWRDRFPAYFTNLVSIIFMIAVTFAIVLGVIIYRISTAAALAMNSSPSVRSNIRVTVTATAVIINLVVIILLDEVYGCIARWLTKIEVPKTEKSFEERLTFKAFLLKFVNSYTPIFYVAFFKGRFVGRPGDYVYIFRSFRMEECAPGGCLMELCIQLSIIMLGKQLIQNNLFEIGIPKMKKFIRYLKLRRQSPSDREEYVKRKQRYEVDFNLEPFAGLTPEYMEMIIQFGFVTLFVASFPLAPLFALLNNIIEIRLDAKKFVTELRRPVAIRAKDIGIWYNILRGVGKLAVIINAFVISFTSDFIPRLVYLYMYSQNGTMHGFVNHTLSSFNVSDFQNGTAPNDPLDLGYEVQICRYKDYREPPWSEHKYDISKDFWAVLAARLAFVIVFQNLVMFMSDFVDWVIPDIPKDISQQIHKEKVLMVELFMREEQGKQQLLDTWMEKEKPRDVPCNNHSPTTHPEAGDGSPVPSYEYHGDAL
TMEM16A act: TMEM16A chloride channel activators or potentiators, primary screen, cell-based, HTS; Anoctamin-1 (Mus musculus), Q8BHY3; HEK293 TMEM16A/YFP-H148Q/I152L, iodide quench fluorescence; active compounds read low; B-score at 10 µM; 340,000 compounds, 0.3% hits;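 active = fluorescence-ratio B-score plate-corrected deviation score at least 3 library SD below zero, with starting fluorescence score within 5 deviations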;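 also: channel opened by trigger with iodide after compound preincubation; score built on the fluorescence ratio of max minus min over baseline; more negative score means more quench and so TMEM16A activation or potentiation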
UPR XBP1 act: activators of adaptive XBP1 UPR arm, primary screen, cell-based, CHO-XBP1 luciferase reporter, luminescence, uHTS; IRE1-XBP1 UPR activation; percent of tunicamycin response, DMSO as zero; activation, % at 20 µM; 330,000 compounds, 0.33% hits;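 active = versus positive control, 20 µM dose yields 30% or more activation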;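 also: 100% = tunicamycin at 10 µg/mL and 0% = DMSO only wells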
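Assay system: CHO-XBP1 luciferase reporter cells; Schedule: 6 h treatment, 37 °C; Detection: glow luminescence from Steady-Glo reagent; Benchmarks: high control tunicamycin 10 µg/mL final, low control DMSO vehicle only.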
Hep lipid drop: inhibitors of hepatocyte lipid droplet formation, primary screen, imaging, high-throughput imaging, BODIPY stain; AML12 mouse hepatocytes, oleate lipid droplets; inhibition, % at 6.5 µM; 240,000 compounds, 0.4% hits; AID 1656, 2009;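 active = lipid droplet intensity inhibited by at least 50%, with more than 500 cells counted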
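System: AML12 hepatocytes (mouse). Probe or stimulus: oleic acid at 100 µM to induce lipid droplet formation. Times: overnight treatment with compound plus oleate. Detection: Image-based BODIPY and DAPI two-channel analysis. Evaluation: percent inhibition of filter-corrected integrated lipid droplet intensity per well.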
CHOP inhibitor: inhibitors of CHOP promoter induction, primary screen, cell-based, unfolded protein response, luciferase reporter; CHO-K1 CHOP-promoter luciferase, tunicamycin-induced, 15-18 h; inhibition, % at 10 µM; 220,000 compounds, 3.8% hits;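 active = compounds that reduced the stress-induced luciferase reporter signal by more than about 70% of percent inhibition, limit read from the data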;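 also: 0% = tunicamycin plus vehicle and 100% = wells without tunicamycin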
CHOP UPR activ: activators of apoptotic CHOP UPR arm, primary screen, cell-based, CHO-CHOP luciferase reporter, luminescence, uHTS. activation, % at 10 µM. UPR activation; percent of tunicamycin response over DMSO baseline. 330,000 compounds, 0.34% hits;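 active = at 10 µM dose, activation of 40% or more, normalized to positive control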;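 also: 100% = tunicamycin at 10 µg/mL and 0% = DMSO alone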
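measured by = luciferase luminescence | assay system = CHO-CHOP cells, stable luciferase reporter of PERK-eIF2a-CHOP signalling | amount = 500 reporter cells seeded per well | timing = 6 h compound exposure at 37 °C after overnight seeding | controls = positive tunicamycin 10 µg/mL, negative DMSO alone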
UPR CHOP confirm: activators of apoptotic CHOP UPR arm, confirmation, cell-based, CHO-CHOP luciferase reporter, single concentration; shares compounds with CHOP UPR activ; CHO-CHOP cells, CHOP-luciferase reporter luminescence; percent of tunicamycin response, DMSO as zero; activation, % at 10 µM; 1,000 compounds, 64% hits; in the data active = activation above about 33%;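 also: 0% = DMSO wells and 100% = tunicamycin 10 µg/mL wells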
The depositor's hits bear a star; i = inactive; · = not tested or not shown. A selection: hits, their analogues and other compounds. The true share with any hit is near 4.2%.

SMILES	TMEM16A inh	TMEM16A act	UPR XBP1 act	Hep lipid drop	CHOP inhibitor	CHOP UPR activ	UPR CHOP confirm
CC1Cc2ccccc2N1c1nc(C2CC2)nc2c1nnn2Cc1ccccc1 (stereo not given)	i	i	-1.3	-12.4	14.4	1.3	·
CCOC(=O)c1c(NC(=O)CSc2nnc(C)c(=O)[nH]2)sc(C)c1-c1ccc(C)cc1	i	i	1.4	-1.3	-0.8	-0.4	·
N#Cc1c(/N=C/c2ccco2)sc2c1CCC2	i	i	7.5	1.5	32.5	5.2	·
CSc1nc(NCc2ccco2)c2ccccc2n1	i	i	-1.0	0.1	20.8	-1.9	·
Cc1ccc2c(C(=O)CCl)c(C)[nH]c2c1	i	i	-5.7	-3.2	-219.8	479.1*	274.2*
CCCCC[n+]1cccc2c3ccccc3ccc21	i	i	0.6	-5.6	0.1	-2.1	·
Cc1ccc2[nH]cc(C(=O)CCl)c2c1	i	i	-6.3	2.4	47.3	347.8*	189.2*
Cn1c(SCC(=O)Nc2ccc(N3CCOCC3)c(Cl)c2)nnc1C(O)c1ccccc1 (stereo not given)	i	i	0.4	1.5	33.5	43.3*	-0.9
O=S(=O)(N/N=C1/CCCc2ccccc21)c1ccc(Br)cc1	i	i	-2.4	18.3	31.3	-0.4	·
C=CCOc1ccc(CN(C)CC(O)COc2cccc3ccccc23)cc1 (stereo not given)	i	i	2.6	8.4	·	-1.6	·
Cc1cccc(C)c1NC(=O)c1nc(S(=O)(=O)Cc2ccccc2)ncc1Cl	i	i	-11.2	-2.7	·	239.2*	270.5*
O=C(Oc1c(CN2CCOCC2)cc(Cl)c2cccnc12)c1ccc(F)cc1	i	i	19.9	-6.3	40.7	40.3*	40.4*
COc1cc(C(=O)Oc2c(CN3CCOCC3)cc(Cl)c3cccnc23)cc(OC)c1OC	i	i	24.0	·	28.5	62.2*	56.0*
CCOc1ccc(NC(=O)CC2CC(C)(C)OC2=O)cc1 (stereo not given)	i	i	-0.9	·	13.0	0.6	·
Cc1cc(C(=O)Cn2ncc(Cl)c(Cl)c2=O)c(C)n1CC(F)(F)F	i	i	1.6	-13.0	37.6	96.0*	62.0*
O=C(/C=C/Sc1ccccc1)c1ccccc1	i	i	-2.7	·	49.5	78.9*	98.6*
CCCCCCOc1ccc(C(=O)O)cc1	i	i	0.9	3.8	2.4	0.4	·
CCOc1ccc(-n2c(C)c(C(C)=O)c3cc(O)ccc32)cc1	i	i	-2.3	17.9	·	-1.1	·
CCn1c(=S)sc2c(=O)n(CC(=O)Nc3ccc(Cl)cc3)c(C)nc21	i	i	-4.1	-1.3	·	0.9	·
CCN(Cc1ccccc1)S(=O)(=O)c1ccccc1Br	·	·	4.0	·	·	2.5	·
COc1ccccc1NC(=O)CCS(=O)(=O)c1cc2c(cc1Cl)NC(=O)CO2	i	i	-4.9	2.5	·	1.7	·
COc1cccc(C(=O)Oc2c(CN3CCOCC3)cc(Cl)c3cccnc23)c1	i	i	19.3	-2.6	-58.3	80.4*	28.3
O=Cc1ccc(C(=O)OCC(=O)NCc2ccco2)cc1	·	i	-1.6	·	·	-0.4	·
CCC(C)[C@H]1CNC(=S)N1CCc1cccc2ccccc12 (stereo not given in full)	i	i	-2.8	-6.8	15.4	1.1	·
O=c1oc2cc(Oc3c([N+](=O)[O-])cc(C(F)(F)F)cc3[N+](=O)[O-])ccc2c2c1CCCC2	i	i	0.5	·	94.5*	53.9*	20.2
SMILES	TMEM16A inh	TMEM16A act	UPR XBP1 act	Hep lipid drop	CHOP inhibitor	CHOP UPR activ	UPR CHOP confirm
Cc1ccccc1CS(=O)(=O)c1ncc(Cl)c(C(=O)Nc2ccc(F)cc2)n1	i	i	-9.3	-31.2	·	186.5*	100.8*
COc1ccccc1/C=C/C(=O)Nc1cccnc1Cl	i	i	-0.4	12.3	·	4.9	·
Cc1nc([N+](=O)[O-])c(Br)n1CC(=O)c1ccc(Cl)cc1	i	i	-5.7	1.9	-64.0	57.6*	59.7*
CCCOc1ccc(N2C(=O)CC(N(O)c3ccccc3)C2=O)cc1 (stereo not given)	i	i	4.7	·	10.8	191.6*	170.3*
COc1ccc(NC(=O)c2nc(S(=O)(=O)Cc3cccc(C)c3)ncc2Cl)c(OC)c1	i	i	-5.5	-3.1	·	61.4*	295.9*
Oc1ccc(N=Nc2ccccc2)cc1	i	i	7.1	11.3	·	5.9	·
COc1ccc(-c2nc(CS(=O)CC(=O)NCc3ccc(C)cc3)c(C)o2)cc1OC (stereo not given)	i	i	-0.9	-1.3	·	0.7	·
CC(C)(C)C(=O)N1CCN(c2ccc(NC(=O)c3ccc([N+](=O)[O-])o3)cc2)CC1	i	i	2.0	-52.1	·	58.5*	86.9*
Cc1nnc(NC(=O)c2nc(S(=O)(=O)Cc3ccccc3)ncc2Cl)s1	i	i	-11.5	-21.8	·	40.7*	11.4
CN(CC(=O)Nc1ccc(Cl)cc1)C(=O)CNC(=O)c1ccc(Br)o1	i	i	1.6	·	·	3.1	·
CCOC(=O)c1sc(N(Cc2ccccc2)C(=O)CCl)nc1C	i	i	19.7	-65.2	·	49.0*	218.8*
CCN(c1ccccc1)S(=O)(=O)c1ccc(Cl)c(NC(=O)CN(C)C2CCN(C)CC2)c1	i	i	1.5	-1.2	21.3	0.0	·
O=C(/C=C/Sc1ccccc1)c1ccc(Cl)cc1	i	i	29.1	-29.6	7.2	113.3*	103.5*
CCc1cccc2sc(N3CCN(C(=O)c4ccc([N+](=O)[O-])o4)CC3)nc12	i	i	-2.7	·	·	157.4*	140.9*
Cc1coc2c1C(=O)C(=O)c1c-2ccc2c(C)cccc12	i	i	12.6	-3.0	30.3	61.9*	37.4*
O=C(Nc1nccs1)c1cccc(N2C(=O)c3cccc4c([N+](=O)[O-])ccc(c34)C2=O)c1	i	i	13.7	9.2	-33.0	85.2*	121.9*
